Measurements from ChEMBL document CHEMBL4043282, “Discovery of the First Potent, Selective, and Orally Bioavailable Signal Peptide Peptidase-Like 2a (SPPL2a) Inhibitor Displaying Pronounced Immunomodulatory Effects In Vivo” (J Med Chem, 2018).
Calls of active or inactive are those of the source. The calls are words filed in the database; no cut-off is given here.

What was measured:
[1] = system: Mus musculus; assay: Immunomodulatory activity in mouse assessed as reduction in follicular B cells in splenocyte at 3 to 30 mg/kg administered via oral gavage bid at 8 and 16 hrs dosing interval between first and second dose respectively for 11 days measured 16 hrs post last dose on day 12 by flow cytometry; assay type: functional, organism-based
How it was run: (§1)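 Mice gavaged with compound in 0.5% MC:0.5% Tween or PEG:D5W 3:1. Spleens dissociated in GentleMACS, filtered at 40 μm, ACK red-cell lysis, counted; 1 × 10^6 splenocytes stained 30 min on ice in HBSS/2% FBS/5 mM EDTA with antimouse panels for B-cell subsets (B220, CD21, CD23, IgM, IgD) or dendritic cells (PDCA1, CD11c, MHCII, lineage markers); analyzed on Fortessa flow cytometer.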

[2] = Clearance in Wistar rat at 3 mg/kg, iv by LC/MS/MS analysis; assay type: ADME, organism-based; settings: in vivo
[3] = molecular target: T1, Signal peptide peptidase-like 2A (Mus musculus, UniProt Q9JJF9); assay: Inhibition of mouse SPPL2a in A20 cells assessed as CD74/p8 accumulation by flow cytometry; assay type: cell-based
T1 sequence (Q9JJF9 whole entry): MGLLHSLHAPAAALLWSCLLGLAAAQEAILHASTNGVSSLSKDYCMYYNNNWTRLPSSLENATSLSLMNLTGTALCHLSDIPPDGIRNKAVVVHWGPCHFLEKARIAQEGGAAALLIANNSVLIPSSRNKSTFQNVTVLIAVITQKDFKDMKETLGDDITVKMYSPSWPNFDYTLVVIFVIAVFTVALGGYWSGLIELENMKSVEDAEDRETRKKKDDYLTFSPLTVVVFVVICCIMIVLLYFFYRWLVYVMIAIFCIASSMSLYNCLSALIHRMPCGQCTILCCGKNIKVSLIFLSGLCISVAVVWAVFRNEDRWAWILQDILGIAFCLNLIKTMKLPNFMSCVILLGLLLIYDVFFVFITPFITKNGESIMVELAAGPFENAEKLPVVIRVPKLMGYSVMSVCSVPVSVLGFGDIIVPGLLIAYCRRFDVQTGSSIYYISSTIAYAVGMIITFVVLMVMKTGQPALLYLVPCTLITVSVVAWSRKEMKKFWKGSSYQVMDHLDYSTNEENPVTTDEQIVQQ

[4] = system: Mus musculus; assay: Dose normalized AUC in po dosed Balb/c mouse by LC/MS/MS analysis; assay type: ADME, organism-based; settings: in vivo
[5] = Oral bioavailability in Balb/c mouse by LC/MS/MS analysis; assay type: ADME, organism-based; settings: in vivo
[6] = Clearance in Balb/c mouse at 5 mg/kg, iv by LC/MS/MS analysis; assay type: ADME, organism-based; settings: in vivo
[7] = Inhibition of human gamma-secretase expressed in HEK293 cells using Notch1-VP16-Gal4 as substrate after 24 hrs by Bright-Glo luciferase reporter gene assay; assay type: cell-based; settings: HEK293, 24 h
How it was run: (§2)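 HEK293 cells transiently transfected with human SPPL2a, VP16-TNFα(aa1-76)-NTF substrate and Gal4-luciferase reporter (SPPL2a), or human Notch1-VP16-Gal4 plus Gal4-luciferase reporter relying on endogenous γ-secretase.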

[8] = molecular target: T2, Signal peptide peptidase-like 2A (Homo sapiens, UniProt Q8TCT8); assay: Inhibition of human SPPL2a expressed in HEK293 cells using GAL4-VP16 fusedTNFalpha (1 to 76)-NTF as substrate after 24 hrs by Bright-Glo luciferase reporter gene assay; assay type: cell-based; how it was run: as §2
T2 sequence (Q8TCT8 whole entry): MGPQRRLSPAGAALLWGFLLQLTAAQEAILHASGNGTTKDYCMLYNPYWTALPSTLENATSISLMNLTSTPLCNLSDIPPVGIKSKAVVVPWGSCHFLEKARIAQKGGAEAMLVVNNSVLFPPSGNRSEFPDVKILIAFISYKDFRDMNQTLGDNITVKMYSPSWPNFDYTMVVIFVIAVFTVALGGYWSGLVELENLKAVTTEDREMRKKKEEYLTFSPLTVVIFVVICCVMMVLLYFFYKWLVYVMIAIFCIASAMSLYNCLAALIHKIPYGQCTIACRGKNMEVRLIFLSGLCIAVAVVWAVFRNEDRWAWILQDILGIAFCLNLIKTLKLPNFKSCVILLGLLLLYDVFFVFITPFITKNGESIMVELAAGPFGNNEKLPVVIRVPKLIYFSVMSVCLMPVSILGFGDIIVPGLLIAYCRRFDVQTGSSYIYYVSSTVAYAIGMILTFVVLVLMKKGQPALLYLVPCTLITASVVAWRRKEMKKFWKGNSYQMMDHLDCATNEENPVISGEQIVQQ

[9] = molecular target: T2, Signal peptide peptidase-like 2A; assay: Inhibition of human SPPL2a expressed in human U2OS cells using EGFP-labeled TNFalpha (1 to 76 residues) NTF as substrate after 24 hrs by Hoechst staining based high content imaging analysis; assay type: cell-based
How it was run: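 Stable U-2 OS lines expressing human SPPL2a, SPPL2b or SPP constitutively (mouse SPPL2a line analogous, mouse TNFα(aa1-77)-NTF-EGFP-NLS) with doxycycline-inducible EGFP substrate. 3000 cells/well, 3−4 h, then 11-point inhibitor 100 μM to 1 nM, 0.9% DMSO, 5 μg/mL doxycycline, 24 h 37 °C. PFA fixed, Hoechst nuclei; nuclear minus cytoplasmic EGFP intensity; inhibition vs 0.5 μM reference and DMSO; IC50 by nonlinear regression.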

[10] = system: Salmonella typhimurium; assay: Genotoxicity in Salmonella typhimurium by Ames test; assay type: toxicity; settings: salmonella enterica subsp. enterica serovar typhimurium
[11] = Total concentration in Lewis rat blood at 3 mg/kg, po bid after 24 hrs by LC/MS/MS analysis; assay type: ADME, organism-based; settings: read-out: Drug uptake
[12] = Drug uptake in Lewis rat spleen at 30 mg/kg, po bid after 24 hrs by LC/MS/MS analysis; assay type: ADME, organism-based; settings: read-out: Drug uptake
[13] = Drug uptake in Lewis rat spleen at 10 mg/kg, po bid after 24 hrs by LC/MS/MS analysis; assay type: ADME, organism-based; settings: read-out: Drug uptake
[14] = system: Mus musculus; assay: Immunomodulatory activity in mouse assessed as reduction in transition T2 B cells in splenocyte at 3 to 30 mg/kg administered via oral gavage bid at 8 and 16 hrs dosing interval between first and second dose respectively for 11 days measured 16 hrs post last dose on day 12 by flow cytometry; assay type: functional, organism-based; how it was run: as §1
[15] = Total plasma concentration in mouse at 10 mg/kg, po administered as single dose after 4 hrs by LC/MS/MS analysis; assay type: ADME, organism-based
[16] = system: Mus musculus; assay: In vivo inhibition of mouse gamma-secretase assessed as effect on Hes1 mRNA level in thymus up to 100 mg/kg, po administered as single dose by RT-PCR method; assay type: organism-based
How it was run: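 Thymus and jejunum excised into RNALater, 4 °C overnight, washed, frozen at −80 °C; total RNA from 10 mg tissue by MagNA Pure LC; Hes1 measured by TaqMan real-time PCR; significance by two-tailed heteroscedastic Student's t-test.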

Row | Compound | Activity [1] | clearance [2] | IC50 [3] | AUC/dose [4] | bioavailability [5] | clearance [6] | IC50 [7] | IC50 [8] | IC50 [9] | Activity [10] | concentration at 24 h [11] | concentration at 24 h [12] | concentration at 24 h [13] | Activity [14] | concentration at 4 h [15] | Activity [16]
1 | Cc1ncc(F)cc1NC(=O)C[C@H](C(=O)N[C@@H]1C(=O)N2CC3(CC3)CN2C(=O)c2ccccc21)C1CC1 | Active | 6 mL/min/kg | 137 nM | 6071 nM·h | 94% | 5 mL/min/kg | 6100 nM | 77 nM | 160 nM | Non-Toxic | 231 nM | 4450 nM | 2400 nM | Active |  | 
2 | Cc1ccccc1NC(=O)C[C@@H](C)C(=O)N[C@@H]1C(=O)N2CCCN2Cc2ccccc21 |  |  | 370 nM | 908 nM·h | 100% | 46 mL/min/kg | 1860 nM | 35 nM |  |  |  |  |  |  | 57 nM | Non-Toxic
